Values after ≈ are worked out from the molar mass of the structure shown.
What was measured:
[1] = target: T1, Hypoxanthine-guanine phosphoribosyltransferase (Mycobacterium tuberculosis (strain ATCC 25618 / H37Rv), UniProt P9WHQ9); assay: Inhibition of Mycobacterium tuberculosis recombinant N-terminal 6His-tagged HGPRT expressed in Escherichia coli BL21 (DE3) using fixed concentration of guanine and variable concentrations of PRib-PP as substrate by spectrophotometric analysis
T1 sequence (P9WHQ9 whole entry): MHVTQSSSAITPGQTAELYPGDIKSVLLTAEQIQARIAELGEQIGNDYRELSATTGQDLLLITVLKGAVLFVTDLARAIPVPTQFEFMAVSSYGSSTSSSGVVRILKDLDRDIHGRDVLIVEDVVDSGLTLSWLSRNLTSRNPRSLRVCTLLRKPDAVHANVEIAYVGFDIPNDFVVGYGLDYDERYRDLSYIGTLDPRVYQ
In short: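 Recombinant MtHGPRT, stored in 0.1 M Tris-HCl, 12 mM MgCl2, pH 7.4 with 200 μM PRib-PP at -80 °C. Continuous spectrophotometric assay following guanine to GMP at 257.5 nm in 0.01 M phosphate, 12 mM MgCl2, pH 7.4.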

[2] = Ratio of Ki for Mycobacterium tuberculosis recombinant N-terminal 6His-tagged HGPRT expressed in Escherichia coli BL21 (DE3) to Ki for human HGPRT
[3] = target: T2, Hypoxanthine-guanine phosphoribosyltransferase (Homo sapiens, UniProt P00492); assay: Inhibition of human HGPRT using fixed concentration of guanine and variable concentrations of PRib-PP as substrate by spectrophotometric analysis
T2 sequence (P00492 whole entry): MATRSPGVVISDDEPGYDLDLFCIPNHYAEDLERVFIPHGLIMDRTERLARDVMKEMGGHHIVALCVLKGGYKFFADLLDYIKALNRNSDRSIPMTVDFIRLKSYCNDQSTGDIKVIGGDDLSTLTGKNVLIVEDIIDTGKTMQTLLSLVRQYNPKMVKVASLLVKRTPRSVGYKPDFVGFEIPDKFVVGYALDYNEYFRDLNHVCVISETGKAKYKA

[4] = target: T1, Hypoxanthine-guanine phosphoribosyltransferase; assay: Inhibition of Mycobacterium tuberculosis recombinant N-terminal 6His-tagged HGPRT expressed in Escherichia coli BL21 (DE3) using fixed concentration of guanine and variable concentrations of PRib-PP as substrate in presence of pyrophosphate by spectrophotometric analysis
In short: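 Continuous assay of recombinant MtHGPRT at 257.5 nm (guanine to GMP) in 0.01 M phosphate, 12 mM MgCl2, pH 7.4, with 400 μM pyrophosphate added.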

[5] = target: T2, Hypoxanthine-guanine phosphoribosyltransferase; assay: Inhibition of recombinant human HGPRT using fixed concentration of guanine and variable concentrations of PRib-PP as substrate by Hanes plot analysis
[6] = system: Mycobacterium tuberculosis; assay: Antitubercular activity against Mycobacterium tuberculosis H37Rv after 5 days under hypoxic condition by resazurin dye-based assay; type: functional; settings: 120 h
[7] = system: Mycobacterium tuberculosis; assay: Antitubercular activity against Mycobacterium tuberculosis H37Rv infected in human THP-1 cells after 4 days by fluorescence based assay; type: functional; settings: 96 h
In short: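 THP-1 cells differentiated with 50 ng/ml PMA for 72 h (5×10^5 cells/mL), infected with mCherry-expressing H37Rv at MOI 1:1 for 2 h, washed twice to remove extracellular bacilli.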

[8] = Cytotoxicity against human A549 cells after 4 days by Coulter counting analysis; type: cell-based
In short: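 A549 cells seeded at 7500/well; serially diluted compounds added the next day. After 4 days at 37 °C, cells were trypsinized and counted. CC50 is the concentration that gives 50% inhibition of proliferation relative to no-compound control. It was obtained by extrapolation assuming a semi-log dose-response.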

[9] = system: Mycobacterium tuberculosis; assay: Antitubercular activity against replicating stage of Mycobacterium tuberculosis H37Rv after 5 days by resazurin dye-based assay; type: functional; settings: 120 h
[10] = system: Mycobacterium tuberculosis; assay: Ratio of MIC90 for Mycobacterium tuberculosis H37Rv under hypoxic condition to MIC90 for replicating stage of Mycobacterium tuberculosis H37Rv; type: functional
In short: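 Inhibitors were serially diluted, incubated 5 days at 37 °C, then read by fluorescence (ex 530/em 590) for MIC90. The hypoxic arm used a 0.1% O₂ chamber, was read 48 h after resazurin addition, and ran isoniazid controls in parallel.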

| Compound | Ki [1] [nM] | Ratio Ki [2] | Ki [3] [nM] | further results |
| --- | --- | --- | --- | --- |
| O=C(CCP(=O)(O)O)N1C[C@H](OCCP(=O)(O)O)[C@H](n2cnc3c(O)ncnc32)C1 | 420 | 0.7 | 600 |  |
| Nc1nc2c(ncn2[C@@H]2CNC[C@@H]2OCP(=O)(O)O)c(=O)[nH]1 | 8000 | 0.3 | 29000 | Ki [4]: 740 nM |
| Nc1nc2c(ncn2[C@@H]2CN(C(=O)CCP(=O)(O)O)C[C@H]2OC[C@H](O)P(=O)(O)O)c(=O)[nH]1 | 130 | 16 |  | Ki [5]: 8 nM |
| O=C(CCP(=O)(O)O)N1C[C@@H](n2cnc3c(O)ncnc32)[C@H](OC[C@@H](O)P(=O)(O)O)C1 | 60 |  |  |  |
| O=P(O)(O)CO[C@H]1CNC[C@H]1n1cnc2c(O)ncnc21 | 88000 | 0.3 | 327000 | Ki [4]: 3000 nM |
| Nc1nc2c(ncn2[C@@H]2CN(C(=O)CCP(=O)(O)O)C[C@@H]2OCCP(=O)(O)O)c(=O)[nH]1 | 40 | 1.3 | 30 |  |
| Nc1nc2c(ncn2[C@@H]2CN(C(=O)CCP(=O)(O)O)C[C@H]2OC[C@@H](O)P(=O)(O)O)c(=O)[nH]1 | 60 | 20 |  | MIC90 [6]: 29 µM (≈ 14.4 µg/mL); MIC90 [7]: 85 µM (≈ 42.2 µg/mL); CC50 at 96 h [8]: 132000 nM; Ki [5]: 3 nM; MIC90 [9]: 14 µM (≈ 6.95 µg/mL); Ratio [10]: 2 |
| O=C(CCP(=O)(O)O)N1C[C@@H](n2cnc3c(O)ncnc32)[C@H](OC[C@H](O)P(=O)(O)O)C1 | 200 |  |  |  |

Reference: ChEMBL document CHEMBL4265962, “Pyrrolidine nucleoside bisphosphonates as antituberculosis agents targeting hypoxanthine-guanine phosphoribosyltransferase” (Eur J Med Chem, 2018)
